Assay outcomes: PubChem, several laboratories
Granule exo inh: LAMP-1 surface exposure blockers, TALL-104 cells – cell-based, flow cytometry, MLPCN library, primary screen | 0.66% of 360,000 active | TALL-104 LAMP-1 surface exposure; cells stimulated with thapsigargin and PMA | inhibition, % at 10 µM | AID 651702, 2012;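 active means inhibition above about 55%, limit read from the data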
NRP1-CendR mod: modulators of CendR peptide binding to NRP-1, primary screen, biochemical, fluorescence polarization, uHTS | 0.85% of 360,000 active | Neuropilin-1 (Homo sapiens), O14786 | FAM-RPARPAR peptide binding to NRP-1 | inhibition, % at 25 µM;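 active means inhibition or corrected inhibition above about 18%, plus a signal ratio from 0.5 to 1.5, limit read from the data, passing the limit was not always enough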
Target sequence (O14786 whole entry, looked up): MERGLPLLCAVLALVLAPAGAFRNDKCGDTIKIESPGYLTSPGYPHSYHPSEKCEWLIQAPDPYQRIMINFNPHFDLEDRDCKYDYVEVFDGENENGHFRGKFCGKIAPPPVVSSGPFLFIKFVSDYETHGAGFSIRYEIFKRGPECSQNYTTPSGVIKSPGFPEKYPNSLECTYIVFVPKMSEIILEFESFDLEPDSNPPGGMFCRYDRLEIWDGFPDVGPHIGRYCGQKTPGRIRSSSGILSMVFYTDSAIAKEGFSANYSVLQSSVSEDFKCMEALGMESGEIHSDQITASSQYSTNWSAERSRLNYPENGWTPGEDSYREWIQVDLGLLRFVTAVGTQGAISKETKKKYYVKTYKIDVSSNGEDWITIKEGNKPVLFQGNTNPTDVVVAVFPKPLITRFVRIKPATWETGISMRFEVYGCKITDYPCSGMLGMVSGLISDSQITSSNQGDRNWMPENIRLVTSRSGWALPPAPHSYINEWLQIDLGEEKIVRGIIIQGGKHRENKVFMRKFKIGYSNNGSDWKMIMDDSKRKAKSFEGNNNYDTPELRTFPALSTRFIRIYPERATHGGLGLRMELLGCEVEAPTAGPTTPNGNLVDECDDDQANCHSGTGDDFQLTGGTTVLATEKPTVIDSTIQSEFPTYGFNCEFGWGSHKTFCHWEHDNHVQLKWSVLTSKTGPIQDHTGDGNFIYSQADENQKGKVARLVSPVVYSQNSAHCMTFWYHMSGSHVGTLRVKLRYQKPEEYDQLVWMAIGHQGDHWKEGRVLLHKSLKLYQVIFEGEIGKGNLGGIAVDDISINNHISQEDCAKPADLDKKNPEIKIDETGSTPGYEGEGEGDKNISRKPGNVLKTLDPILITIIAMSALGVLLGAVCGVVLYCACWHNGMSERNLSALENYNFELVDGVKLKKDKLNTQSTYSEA
V-ATPase pH: regulators of yeast V-ATPase proton pumping, primary screen, pHLuorin cytosolic pH fluorescence; S. cerevisiae; response, % at 10 µM; 0.37% of 350,000 active; in the data active means response mostly above about 7.3%, no sharp cut-off; inactive means mostly below about 5.4%; further: actives read high
ASAP1 GAP inh: inhibitors of human ASAP1 ArfGAP activity, primary screen, biochemical, fluorescence polarization; ASAP1-stimulated ARF1 GTP hydrolysis, GDP FP detection; inhibition, % at 16.5 µM; 0.19% of 360,000 active; AID 624377, 2012; in the data active means inhibition above about 25%;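 further: 0% = vehicle with enzyme and substrate and 100% = no enzyme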
ARFGAP1 inhibitor: inhibitors of rat ARFGAP1 GAP activity, primary screen, biochemical, fluorescence polarization, GDP tracer | inhibition, % at 16.5 µM | ADP-ribosylation factor GTPase-activating protein 1 (Rattus norvegicus), Q62848 | Arfgap1-stimulated ARF1 GTP hydrolysis, GDP FP detection | 0.26% of 360,000 active | AID 651572, 2012;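 active means inhibition above a per-plate limit, mean inhibition of low control wells plus 3 SD, cut at about 25% in these data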;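 further: 0% = DMSO wells with enzyme and 100% = wells lacking Arfgap1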
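Assay system: Rat Arfgap1 GAP domain (His6, aa 1-136), purified enzyme | Buffer or medium: HEPES 25 mM pH 7.5, NaCl 150 mM, MgCl2, DTT | Schedule: GTP hydrolysis reaction 2 h at 25 °C | Signal: FP of antibody-bound GDP Alexa 633 tracer, ex 620/em 688 nm | Measure: Percent inhibition of Arfgap1-stimulated GTP hydrolysis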
ARFGAP1 inh conf: ARFGAP1 inhibitor hit confirmation, biochemical, fluorescence polarization, triplicate | shares compounds with ARFGAP1 inhibitor | ARFGAP1-stimulated ARF1 GTP hydrolysis, GDP tracer FP | inhibition, % at 16.5 µM | 30% of 890 active;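 active means average inhibition over triplicates above the hit cutoff set in the earlier primary screen, cut at about 25% in these data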;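 further: 0% = Arfgap1 plus ARF1-GTP with DMSO and 100% = wells lacking Arfgap1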
* hit, by the source's call; x = no result given. This is a sample that favours compounds with a hit; in the whole collection about 2.2% have one here.

SMILES	Granule exo inh	NRP1-CendR mod	V-ATPase pH	ASAP1 GAP inh	ARFGAP1 inhibitor	ARFGAP1 inh conf
Nc1ccn([C@@H]2O[C@H](C(=O)N[C@H](Cc3ccccc3)C(=O)N3CCSC3)[C@@H](O)[C@H]2O)c(=O)n1	x	x	x	8	-6	x
Cc1cc(C)c(C2=NOC3c4ccccc4OCC23)c(C)c1 (centres undefined)	x	x	x	-4	7	x
COc1cccc(C(=O)NNC2OC(CO)C(O)C2O)c1 (centres undefined)	-3	5	1	-8	42*	8
Cc1ccccc1OCC(=O)N(Cc1cccs1)C1CCS(=O)(=O)C1 (centres undefined)	1	-3	1	10	25*	-1
CCC(C(=O)NCCN1CCOCC1)n1c2ccccc2c2nc(=O)cc(C)n21 (centres undefined)	2	10	-1	-1	-7	x
O=C(NCCNC(=O)c1cc(F)cc(F)c1)c1cc(F)cc(F)c1	-1	5	1	-5	-7	x
CCN1CCN(Cc2ccc(NC(=O)c3ccc(C)c(NC(=O)C4=NN(c5ccccc5)C(=O)C4)c3)cc2C(F)(F)F)CC1	-3	-10	1	4	17	x
O=C(N/N=C/c1ccc2c(c1)OCO2)c1ccc(NC(=O)c2ccc(F)cc2)cc1	-14	6	0	16	25*	15
O=C(Nc1ccncc1)c1cn(-c2ccccc2)nc1-c1cccs1	-1	5	4	12	26*	13
COc1ccc(O)c(/C=N/NC(=O)c2ccc(CSc3nc(C)cc(C)n3)cc2)c1	-6	-10	-3	13	30*	33*
CCN1CCN(C(=O)CN(CCc2ccccc2)S(C)(=O)=O)CC1	-1	-5	-2	-3	-1	x
O=C1c2ccccc2NC(c2cccnc2)N1c1ccccc1F (centres undefined)	1	-13	1	0	-4	x
CC(C)[C@H](NC(=O)c1cccs1)C(=O)N1CCC[C@H]1C(=O)NCc1ccccc1	x	x	x	4	5	x
CN1C(=O)c2ccc(NC(=O)c3c(C(=O)O)cccc3[N+](=O)[O-])cc2C1=O	-2	8	-2	3	26*	4
S=C(NCc1cccnc1)Nc1cc(Cl)cc(Cl)c1	-16	13	3	1	25*	1
O=C(CCN1C(=O)/C(=C/c2ccccc2F)SC1=S)NCCc1ccc(O)cc1	1	-1	2	6	-8	x
COc1cc2c(cc1OC)C(C)N(C(=O)c1cc3c(s1)-c1ccccc1OC3)CC2 (centres undefined)	4	-8	-2	4	25*	5
CN(C)CCCN(Cc1ccccc1)C(=S)Nc1cccc(C(F)(F)F)c1	13	-1	0	-2	9	x
COc1cc(C(C#N)N2CCC(c3ccccc3)=N2)ccc1O (centres undefined)	2	-12	-4	-12	27*	-4
COc1ccc2oc(C(=O)OCC(=O)N3CC(C)CC(C)C3)c(C)c2c1 (centres undefined)	8	-6	3	13	31*	39*
CCCCCCN1C[C@@H](n2cc(-c3ccc(F)cc3)nn2)[C@H](O)C[C@@H]1c1ccc(Cl)cc1	16	5	-2	-6	-3	x
NC(=O)CC(NC(=O)c1cccc(Br)c1)c1ccc(N2CCN(c3ccccn3)CC2)c([N+](=O)[O-])c1 (centres undefined)	-8	10	0	5	3	x
CCCOc1ccc(/C=N/NC(=O)c2ccc(Cn3cc([N+](=O)[O-])cn3)o2)cc1	2	3	3	23	26*	33*
Nc1nonc1-c1nc2ccccc2n1Cc1ccc(Cl)cc1	-1	-3	7	8	25*	1
Clc1cccc(CNc2nc(-c3cccnc3)nc3ccccc23)c1	99*	-10	-2	1	32*	27*
SMILES	Granule exo inh	NRP1-CendR mod	V-ATPase pH	ASAP1 GAP inh	ARFGAP1 inhibitor	ARFGAP1 inh conf
COc1cc(/C=N/Nc2ncnc3sc4c(c23)CCC4)ccc1O	-1	-7	5	19	26*	11
CC(C)(C)c1ccc(S(=O)(=O)/N=C2\C=C(NS(=O)(=O)c3ccccc3)C(=O)c3ccccc32)cc1	20	19	4	-4	-2	x
CSc1nc(N)c2cn[nH]c2n1	-1	14	3	5	-7	x
O=C1CC(N2CCC(c3nc4ccccc4s3)CC2)C(=O)N1Cc1ccccc1 (centres undefined)	0	-12	5	17	37*	4
COc1ccc(OC)c(-c2nnc3n2N=C(c2ccc(OC)c(OC4CCOC4)c2)CS3)c1 (centres undefined)	19	4	1	-1	26*	-2
COc1ccccc1N1CCN(C(CNC(=O)C2CCCCC2)c2cccnc2)CC1 (centres undefined)	-3	-9	-2	-1	7	x
O=C(Nc1ccc(Oc2cccc3ccccc23)cc1)c1ccco1	0	2	0	-7	28*	12
COc1ccc(/C(C)=N/NC(=O)c2sccc2-n2cccc2)cc1	-8	-10	-2	7	29*	11
O=C1CCC(c2ccccc2)(c2ccccc2)CC1	-11	13	-3	9	28*	-4
COc1ccccc1CNC(=O)CS(=O)(=O)Cc1ccccc1	1	10	4	1	-4	x
COc1ccc(CNC(=O)CSc2nnc(C(F)(F)F)n2C)cc1	-1	1	0	4	29*	-5
COc1cc(C(=O)OC(C)CN2C(C)CCCC2C)cc(OC)c1OC (centres undefined)	8	0	0	2	32*	-6
NC(=O)C(c1ccc(Cl)cc1)c1ncc(C(F)(F)F)cc1Cl (centres undefined)	-2	11	3	-11	0	x
Nc1cc(Cl)nnc1Cl	2	-1	0	-2	25*	3
C=CCCN(Cc1ccccc1)S(=O)(=O)c1cc(Br)ccc1Br	-4	3	0	-13	1	x
COc1cc2c3c(c1OC)C1(C=CC(=O)C=C1)CC3N(C(C)=O)CC2 (centres undefined)	2	-10	1	-16	29*	8
